≈ marks a conversion by molar mass, not a printed value. Calls of active or inactive are those of the source. The rule behind the calls is not given here.
Key:
[1] = tested on: Mycobacterium tuberculosis; assay: Antitubercular activity against Mycobacterium tuberculosis H37Rv ATCC 27294 incubated for 7 days by resazurin assay; assay type: functional; conditions: H37Rv ATCC 27294, 168 h
[2] = Lipophilicity, logP of the compound; assay type: physicochemical; conditions: octanol/water
[3] = target: Mitogen-activated protein kinase 3 (Homo sapiens) (UniProt P27361); assay: Binding affinity to human ERK1 expressed in Escherichia coli BL21 by fluorescence quenching based spectrofluorometric analysis
Sequence of Mitogen-activated protein kinase 3 (Homo sapiens) (P27361 whole entry): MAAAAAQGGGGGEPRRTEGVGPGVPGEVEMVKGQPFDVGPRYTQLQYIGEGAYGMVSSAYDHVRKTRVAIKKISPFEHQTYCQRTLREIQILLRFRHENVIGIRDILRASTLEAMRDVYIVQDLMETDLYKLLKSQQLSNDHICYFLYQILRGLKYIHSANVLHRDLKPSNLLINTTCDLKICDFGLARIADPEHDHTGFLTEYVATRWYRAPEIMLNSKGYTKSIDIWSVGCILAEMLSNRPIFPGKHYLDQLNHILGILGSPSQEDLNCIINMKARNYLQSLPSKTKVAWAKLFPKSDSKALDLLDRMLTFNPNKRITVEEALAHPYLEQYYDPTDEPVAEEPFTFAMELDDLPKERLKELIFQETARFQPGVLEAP
In short: (§1)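 C-terminally His6-tagged ERK1 or p38 MAPK expressed in E. coli and purified. Protein at 10 μM in 50 mM sodium phosphate, 100 mM NaCl, pH 8.0, titrated with ligand to 1:10 protein:ligand. Excitation 290 nm, emission 290–500 nm. Binding constant K derived from fluorescence quenching.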

[4] = target: T1, MAP kinase p38 (Homo sapiens) (UniProt O15264+Q15759+Q16539+P53778); assay: Binding affinity to human C-terminally His-tagged p38 expressed in Escherichia coli BL21 by fluorescence quenching based spectrofluorometric analysis; in short: as §1
[5] = tested on: Mycobacterium tuberculosis; assay: Antitubercular activity against Mycobacterium tuberculosis H37Rv P887 at 158 uM incubated for 1 to 9 days by inverted microscopic analysis; assay type: functional
In short: (§2)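 Bacteria immobilised in 0.5% agarose within microfluidic channels of a 96-well chip. Compound (0–632 μM; rifampicin 0–19.4 μM) supplied in Middlebrook 7H9 with 10% OADC and allowed to diffuse in. Incubated at 37 °C; channel boundary imaged by inverted microscopy (40×) at 1, 3, 5, 7 and 9 days. MIC90 taken as lowest concentration giving 90% growth inhibition. Triplicate.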

[6] = tested on: Mycobacterium tuberculosis; assay: Antitubercular activity against Mycobacterium tuberculosis H37Rv P887 incubated for 1 to 9 days by inverted microscopic analysis; assay type: functional; in short: as §2
[7] = tested on: Mycobacterium tuberculosis; assay: Antitubercular activity against MDR Mycobacterium tuberculosis M22 incubated for 1 to 9 days by inverted microscopic analysis; assay type: functional; in short: as §2
[8] = tested on: Mycobacterium tuberculosis; assay: Antitubercular activity against MDR Mycobacterium tuberculosis X23 incubated for 1 to 9 days by inverted microscopic analysis; assay type: functional
[9] = tested on: Mycobacterium tuberculosis; assay: Antitubercular activity against XDR Mycobacterium tuberculosis X24 incubated for 1 to 9 days by inverted microscopic analysis; assay type: functional; in short: as §2
[10] = tested on: Mycobacterium tuberculosis; assay: Antitubercular activity against XDR Mycobacterium tuberculosis X59 incubated for 1 to 9 days by inverted microscopic analysis; assay type: functional; in short: as §2
MRC5 [11] = assay: Antiinflammatory activity against IFN-gamma-stimulated human MRC5 cells assessed as reduction of IL-1beta mRNA level at 20 uM incubated for 3 hrs by RT-PCR analysis relative to control; assay type: functional; parameters: scale not given: the % may be the effect or the level left
In short: (§3)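 MRC-5 cells cultured in DMEM with 10% FBS at 37 °C, 5% CO2, then stimulated with or without 20 ng/mL IFN-γ in presence or absence of test agent for 3 h. Competitive RT-PCR; targets amplified 25 cycles (annealing 57 °C). Band densitometry expressed relative to β-actin mRNA. Mean ± SD.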

MRC5 [12] = assay: Antiinflammatory activity against IFN-gamma-stimulated human MRC5 cells assessed as reduction of IL-6 mRNA level at 20 uM incubated for 3 hrs by RT-PCR analysis relative to control; assay type: functional; parameters: scale not given: the % may be the effect or the level left; in short: as §3
MRC5 [13] = assay: Antiinflammatory activity against IFN-gamma-stimulated human MRC5 cells assessed as reduction of IL-12 mRNA level at 20 uM incubated for 3 hrs by RT-PCR analysis relative to control; assay type: functional; parameters: scale not given: the % may be the effect or the level left; in short: as §3
MRC5 [14] = assay: Antiinflammatory activity against IFN-gamma-stimulated human MRC5 cells assessed as reduction of TNF-alpha mRNA level at 20 uM incubated for 3 hrs by RT-PCR analysis relative to control; assay type: functional; parameters: scale not given: the % may be the effect or the level left; in short: as §3
MRC5 [15] = assay: Antiinflammatory activity against IFN-gamma-stimulated human MRC5 cells assessed as reduction of MMP-1 mRNA level at 20 uM incubated for 3 hrs by RT-PCR analysis relative to control; assay type: functional; parameters: scale not given: the % may be the effect or the level left; in short: as §3
[16] = target: Mitogen-activated protein kinase; ERK1/ERK2 (Homo sapiens) (UniProt P27361+P28482); assay: Downregulation of ERK1/2 phosphorylation in IFN-gamma-induced human MRC5 cells at 20 uM pretreated for 1 hr followed by IFN-gamma stimulation for 3 hrs by Western blot analysis; assay type: cell-based
Sequence of Mitogen-activated protein kinase; ERK1/ERK2 (Homo sapiens) (P27361 whole entry, looked up): as the sequence (P27361 whole entry) above
Sequence of Mitogen-activated protein kinase; ERK1/ERK2 (Homo sapiens) (P28482 whole entry, looked up): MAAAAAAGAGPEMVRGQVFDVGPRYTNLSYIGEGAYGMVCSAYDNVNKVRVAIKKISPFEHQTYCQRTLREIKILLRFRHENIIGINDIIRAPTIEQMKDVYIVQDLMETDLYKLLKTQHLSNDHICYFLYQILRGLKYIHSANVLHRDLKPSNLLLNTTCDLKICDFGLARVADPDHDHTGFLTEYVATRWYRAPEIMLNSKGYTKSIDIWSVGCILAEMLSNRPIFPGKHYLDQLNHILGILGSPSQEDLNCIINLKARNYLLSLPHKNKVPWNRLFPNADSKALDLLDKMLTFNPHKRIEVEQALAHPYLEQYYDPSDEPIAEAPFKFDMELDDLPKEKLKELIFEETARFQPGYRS
In short: (§4)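 MRC-5 cells pretreated with 20 μM agent for 1 h, then 20 ng/mL IFN-γ for 3 h. Cytoplasmic lysates prepared; 20 μg protein run on 10% SDS-PAGE and transferred to PVDF. Membranes blocked in 5% BSA/TBST and probed overnight at 4 °C with phospho-specific and total MAPK antibodies. β-Actin used as loading control.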

[17] = target: T1, MAP kinase p38 (Homo sapiens); assay: Downregulation of p38 phosphorylation in IFN-gamma-induced human MRC5 cells at 20 uM pretreated for 1 hr followed by IFN-gamma stimulation for 3 hrs by Western blot analysis; assay type: cell-based; in short: as §4
[18] = target: Mitogen-activated protein kinase 8/9 (Homo sapiens) (UniProt P45983+P45984); assay: Downregulation of JNK1/2 phosphorylation in IFN-gamma-induced human MRC5 cells at 20 uM pretreated for 1 hr followed by IFN-gamma stimulation for 3 hrs by Western blot analysis; assay type: cell-based; in short: as §4
Sequence of Mitogen-activated protein kinase 8/9 (Homo sapiens) (P45983 whole entry, looked up): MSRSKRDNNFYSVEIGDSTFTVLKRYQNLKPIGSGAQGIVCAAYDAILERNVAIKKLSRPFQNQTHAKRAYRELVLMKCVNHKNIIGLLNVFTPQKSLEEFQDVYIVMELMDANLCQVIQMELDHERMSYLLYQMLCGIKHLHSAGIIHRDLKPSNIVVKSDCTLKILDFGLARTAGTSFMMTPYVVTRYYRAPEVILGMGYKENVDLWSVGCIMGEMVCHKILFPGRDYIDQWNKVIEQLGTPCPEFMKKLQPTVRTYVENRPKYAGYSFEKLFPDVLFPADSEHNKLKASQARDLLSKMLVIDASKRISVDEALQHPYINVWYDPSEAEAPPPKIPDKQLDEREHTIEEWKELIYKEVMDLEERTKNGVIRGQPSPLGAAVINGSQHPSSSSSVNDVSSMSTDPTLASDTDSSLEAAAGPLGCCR
Sequence of Mitogen-activated protein kinase 8/9 (Homo sapiens) (P45984 whole entry, looked up): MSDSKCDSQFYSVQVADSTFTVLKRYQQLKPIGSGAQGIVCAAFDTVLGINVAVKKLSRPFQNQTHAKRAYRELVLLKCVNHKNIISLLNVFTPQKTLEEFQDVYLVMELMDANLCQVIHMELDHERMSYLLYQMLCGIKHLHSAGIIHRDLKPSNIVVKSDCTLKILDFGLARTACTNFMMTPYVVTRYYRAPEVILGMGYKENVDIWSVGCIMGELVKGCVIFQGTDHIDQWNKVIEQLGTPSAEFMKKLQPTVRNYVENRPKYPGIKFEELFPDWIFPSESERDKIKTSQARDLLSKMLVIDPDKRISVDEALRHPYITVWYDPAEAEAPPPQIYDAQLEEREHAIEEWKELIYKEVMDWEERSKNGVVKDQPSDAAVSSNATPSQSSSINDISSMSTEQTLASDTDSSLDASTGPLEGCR

MRC5 [19] = assay: Antiinflammatory activity against IFN-gamma-stimulated human MRC5 cells assessed as reduction of TNF-alpha production at 5 uM after 24 hrs by ELISA relative to control; assay type: functional; parameters: scale not given: the % may be the effect or the level left
In short: (§5)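 MRC-5 cells stimulated with IFN-γ and exposed to test agent for 24 h. TNF-α and IL-12 in culture media measured by sandwich ELISA: capture antibody coated overnight at 4 °C, blocking 1 h, sample 2 h at RT, detection antibody 1 h, TMB substrate, stopped with 1 N H2SO4, OD 450 nm. Mean ± SD of at least three independent experiments.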

MRC5 [20] = assay: Antiinflammatory activity against IFN-gamma-stimulated human MRC5 cells assessed as reduction of TNF-alpha production at 10 uM after 24 hrs by ELISA relative to control; assay type: functional; parameters: scale not given: the % may be the effect or the level left; in short: as §5
MRC5 [21] = assay: Antiinflammatory activity against IFN-gamma-stimulated human MRC5 cells assessed as reduction of IL-12 production at 5 uM after 24 hrs by ELISA relative to control; assay type: functional; parameters: scale not given: the % may be the effect or the level left; in short: as §5
MRC5 [22] = assay: Antiinflammatory activity against IFN-gamma-stimulated human MRC5 cells assessed as reduction of IL-12 production at 10 uM after 24 hrs by ELISA relative to control; assay type: functional; parameters: scale not given: the % may be the effect or the level left; in short: as §5
Mus musculus [23] = assay: Antiinflammatory activity against LPS-induced BALB/c mouse lung inflammation model assessed as lowering of IL-12 level at 0.01 to 0.5 mg/kg, ip administered for 1 hr followed by LPS stimulation for 12 hrs relative to vehicle-treated control; assay type: functional, organism-based
In short: (§6)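 Female BALB/c mice, 6 weeks old, acclimatised 1 week; 6 groups of 3. Test agent (0.01, 0.1 or 0.5 mg/kg) given ip; 1 h later LPS 10 mg/kg ip in PBS. Sacrifice at 12 h. Whole lungs homogenised in NP-40 lysis buffer at 4 °C and centrifuged. Cytokines in supernatant measured by ELISA (OD 450 nm).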

Mus musculus [24] = assay: Antiinflammatory activity against LPS-induced BALB/c mouse lung inflammation model assessed as lowering of IL-1beta level at 0.01 to 0.5 mg/kg, ip administered for 1 hr followed by LPS stimulation for 12 hrs relative to vehicle-treated control; assay type: functional, organism-based; in short: as §6
Mus musculus [25] = assay: Antiinflammatory activity against LPS-induced BALB/c mouse lung inflammation model assessed as lowering of IL-6 level at 0.01 to 0.5 mg/kg, ip administered for 1 hr followed by LPS stimulation for 12 hrs relative to vehicle-treated control; assay type: functional, organism-based; in short: as §6
Mus musculus [26] = assay: Antiinflammatory activity against LPS-induced BALB/c mouse lung inflammation model assessed as lowering of IFN-gamma level at 0.01 to 0.5 mg/kg, ip administered for 1 hr followed by LPS stimulation for 12 hrs relative to vehicle-treated control; assay type: functional, organism-based; in short: as §6
[27] = Toxicity in mouse at 0.01 to 0.5 mg/kg assessed as irritability; assay type: organism-based; conditions: in vivo
[28] = Toxicity in mouse at 0.01 to 0.5 mg/kg assessed as twisting; assay type: organism-based; conditions: in vivo
[29] = Toxicity in mouse at 0.01 to 0.5 mg/kg assessed as breathing; assay type: organism-based; conditions: in vivo
[30] = Toxicity in mouse at 0.01 to 0.5 mg/kg assessed as weight loss; assay type: organism-based; conditions: in vivo
[31] = Toxicity in mouse at 0.01 to 0.5 mg/kg assessed as death; assay type: organism-based; conditions: in vivo
[32] = Toxicity in mouse at 0.01 to 0.5 mg/kg assessed as change in AST level; assay type: organism-based; conditions: in vivo
In short: (§7)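 BALB/c mice, 3 per group, given 0.01, 0.1 or 0.5 mg/kg ip; LPS 10 mg/kg ip 1 h later. Sacrificed at 12 h. Serum AST, ALT and BUN measured on an automated clinical analyser. Mean ± SD.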

[33] = Toxicity in mouse at 0.01 to 0.5 mg/kg assessed as change in ALT level; assay type: organism-based; conditions: in vivo; in short: as §7
[34] = Toxicity in mouse at 0.01 to 0.5 mg/kg assessed as change in BUN level; assay type: organism-based; conditions: in vivo; in short: as §7
[35] = Cytotoxicity against human HaCaT cells assessed as cell survival rate at 158 uM after 24 hrs by MTT assay; assay type: cell-based; conditions: read-out: Survival
In short: (§8)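 Cells treated for 24 h with test agent (0–400 μM) or rifampicin (0–16 μM), then MTT assay. Survival taken as A570 of treated cells over A570 of untreated cells, as a percentage. Average of triplicates from three independent experiments.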

[36] = Cytotoxicity against mouse NIH/3T3 cells assessed as cell survival rate at 158 uM after 24 hrs by MTT assay; assay type: cell-based, NIH3T3; conditions: read-out: Survival; in short: as §8
[37] = Cytotoxicity against human MRC5 cells assessed as cell survival rate at 158 uM after 24 hrs by MTT assay; assay type: cell-based; conditions: read-out: Survival; in short: as §8
[38] = Cytotoxicity against human HaCaT cells assessed as cell survival rate at 316 uM after 24 hrs by MTT assay; assay type: cell-based; conditions: read-out: Survival; in short: as §8
[39] = Cytotoxicity against mouse NIH/3T3 cells assessed as cell survival rate at 316 uM after 24 hrs by MTT assay; assay type: cell-based, NIH3T3; conditions: read-out: Survival; in short: as §8
[40] = Cytotoxicity against human MRC5 cells assessed as cell survival rate at 316 uM after 24 hrs by MTT assay; assay type: cell-based; conditions: read-out: Survival; in short: as §8
[41] = Cytotoxicity against human HaCaT cells assessed as cell survival rate at 400 uM after 24 hrs by MTT assay; assay type: cell-based; conditions: read-out: Survival; in short: as §8
[42] = Cytotoxicity against mouse NIH/3T3 cells assessed as cell survival rate at 400 uM after 24 hrs by MTT assay; assay type: cell-based, NIH3T3; conditions: read-out: Survival; in short: as §8

Molecule `O=c1c(O)c(-c2ccc(O)c(O)c2)oc2cc(O)cc(O)c12` [QUERCETIN] has an MIC [1] greater than 827 µM, a logP [2] of 1.63 and a K [3] of 5.62 ×10⁵ /M. It also gave a K [4] of 9.87 ×10⁵ /M.
Molecule `COc1cc(-c2oc3cc(O)cc(O)c3c(=O)c2O)ccc1O` [ISORHAMNETIN] has an inhibition at 158 µM [5] of 90%, an MIC90 [6] of 158 µM (≈ 50 µg/mL) and an MIC90 [7] of 316 µM (≈ 99.9 µg/mL). It also gave an MIC90 [8] of 316 µM (≈ 99.9 µg/mL), an MIC90 [9] of 316 µM (≈ 99.9 µg/mL) and an MIC90 [10] of 316 µM (≈ 99.9 µg/mL). It also gave a logP [2] of 1.86, an Activity (MRC5 [11]) of 39% and an Activity (MRC5 [12]) of 69%. It also gave an Activity (MRC5 [13]) of 76%, an Activity (MRC5 [14]) of 56% and an Activity (MRC5 [15]) of 41%. The Activity [16] was “Active”, the Activity [17] was “Active” and the Activity [18] was “inactive”. For the same molecule, the Activity (MRC5 [19]) was 37.5%, the Activity (MRC5 [20]) was 43.75% and the Activity (MRC5 [21]) was 45%. For the same molecule, the Activity (MRC5 [22]) was 50%, the Activity (Mus musculus [23]) was “Active” and the Activity (Mus musculus [24]) was “Active”. The Activity (Mus musculus [25]) was “Active”, the Activity (Mus musculus [26]) was “Active” and the Activity [27] was “Non-Toxic”. The Activity [28] was “Non-Toxic”, the Activity [29] was “Non-Toxic” and the Activity [30] was “Non-Toxic”. The Activity [31] was “Non-Toxic”, the Activity [32] was “Non-Toxic” and the Activity [33] was “Non-Toxic”. The Activity [34] was “Non-Toxic”, the viability at 24 h, 158 µM [35] was 90% and the viability at 24 h, 158 µM [36] was 78%. For the same molecule, the viability at 24 h, 158 µM [37] was 54%, the viability at 24 h, 316 µM [38] was 71% and the viability at 24 h, 316 µM [39] was 63%. For the same molecule, the viability at 24 h, 316 µM [40] was 47%, the viability at 24 h, 400 µM [41] was 66% and the viability at 24 h, 400 µM [42] was 58%. It also gave a K [3] of 4.46 ×10⁶ /M and a K [4] of 7.6 ×10⁶ /M.
